In the array DNA melting data of Ke et al. (doi:10.1101/2024.01.08.574731):

Experiments:
[1] = folding enthalpy; higher = less favourable; fluorescence melt of hairpins on a sequencing array, two-state fit; conditions: sodium 0.088 M
How it was run: (§1)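 Two-state fits, bootstrapped, provided melting temperature and folding enthalpy from Cy3 fluorescence normalised to pre-quench Cy3 and to control constructs. Library hairpins with annealed Cy3 and quencher oligos were imaged on a sequenced MiSeq flow cell in 50 mM Na-HEPES pH 8.0, 25 mM NaCl, at 2.5 °C intervals up to 60 °C. Four replicates were combined with inverse-variance weighting. A 9.35 °C upward shift was applied to fitted temperatures to match UV melts.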

[2] = melting temperature; fluorescence melt of hairpins on a sequencing array, two-state fit, raised by 9.35 °C to match UV melts; conditions: sodium 0.088 M
How it was run: as §1

Sequence | folding enthalpy [1] | Tm [2]
GCGTAGCGAAAGCAATGC ((.(.((....)).).)) | -7.98 kcal/mol | 35.8 °C
GCGTAGCGAAAGCCAAGC ((.(.((....)).).)) | -8.12 kcal/mol | 39.9 °C
GCGTAGCGAAAGCCAGGC ((.(.((....)).).)) | -5.07 kcal/mol | 31.1 °C
GCGTAGCGAAAGCCATGC ((.(.((....)).).)) | -7.22 kcal/mol | 35.6 °C
GCGTAGCGAAAGCCCCGC (((..((....))..))) | -6.69 kcal/mol | 35.9 °C
GCGTAGCGAAAGCCTCGC (((..((....))..))) | -10.8 kcal/mol | 44.1 °C
GCGTAGCGAAAGCGATGC ((.(.((....)).).)) | -13.9 kcal/mol | 51.6 °C
GCGTAGCGAAAGCGCCGC (((..((....))..))) | -15.9 kcal/mol | 59.7 °C
GCGTAGCGAAAGCTAAGC ((.((((....)))).)) | -16.1 kcal/mol | 58.5 °C
GCGTAGGGAAACCTATGC ((.((((....)))).)) | -34.1 kcal/mol | 50.3 °C
GCGTAGGGAAACCTGCGC (((.(((....))).))) | -37.7 kcal/mol | 58.9 °C
GCGTATCGAAAGATCGC (((.(((....)))))) | -34.2 kcal/mol | 55.6 °C
GCGTATGCGAAAGCACGC (((..(((....)))))) | -20.9 kcal/mol | 53.1 °C
GCGTATGGAAACATGCGC (((.(((....))).))) | -38.2 kcal/mol | 57 °C
GCGTATGGACGC ((((....)))) | -21 kcal/mol | 51.4 °C
GCGTCAACGAAAGTTCGC (((..(((....)))))) | -27.6 kcal/mol | 45 °C
GCGTCAAGACGC ((((....)))) | -29.9 kcal/mol | 55.1 °C
GCGTCACCACGC ((((....)))) | -22.7 kcal/mol | 53 °C
GCGTCACGAAAGTGCGC (((.(((....)))))) | -31.1 kcal/mol | 66.9 °C
GCGTCAGGAAACTGGCGC (((.(((....))).))) | -43.8 kcal/mol | 63 °C
GCGTCATCGAAAGATCGC (((..(((....)))))) | -24.4 kcal/mol | 44 °C
GCGTCCAAACGC ((((....)))) | -18.8 kcal/mol | 51.4 °C
GCGTCCAGACGC ((((....)))) | -28.7 kcal/mol | 56.6 °C
GCGTCCATACGC ((((....)))) | -23.3 kcal/mol | 52.7 °C
GCGTCCCACGC ((((...)))) | -25.9 kcal/mol | 56.3 °C

Sequence | folding enthalpy [1] | Tm [2]
GCGTCCCTACGC ((((....)))) | -23.2 kcal/mol | 53.7 °C
GCGTCCGAAAGGAACGC ((((((....))).))) | -35.7 kcal/mol | 64.9 °C
GCGTCCGAAAGGAGCGC ((((((....))).))) | -22.9 kcal/mol | 66.8 °C
GCGTCCGAAAGGATTCGC ((((((....)))..))) | -26.9 kcal/mol | 47.1 °C
GCGTCCTTACGC ((((....)))) | -23.6 kcal/mol | 53.6 °C
GCGTCGACACGC ((((....)))) | -21.5 kcal/mol | 51.7 °C
GCGTCGACGAAAGTCCGC (((..(((....)))))) | -22.2 kcal/mol | 49.7 °C
GCGTCGAGACGC ((((....)))) | -25.2 kcal/mol | 61 °C
GCGTCGATACGC ((((....)))) | -19.2 kcal/mol | 52.2 °C
GCGTCGCAACGC ((((....)))) | -20 kcal/mol | 56.2 °C
GCGTCGCACGC ((((...)))) | -17.5 kcal/mol | 64.5 °C
GCGTCGCGAAAGCCAGGC ((.(.((....)).).)) | -10.6 kcal/mol | 33.8 °C
GCGTCGCGAAAGCGGAGC ((..(((....)))..)) | -27.6 kcal/mol | 67.5 °C
GCGTCGCGAAAGCTGCGC (((..((....))..))) | -22.5 kcal/mol | 61.7 °C
GCGTCGGGAAACCAACGC ((((.((....)).)))) | -41.5 kcal/mol | 51.5 °C
GCGTCGTAACGC ((((....)))) | -21.4 kcal/mol | 55.3 °C
GCGTCGTTACGC ((((....)))) | -21.8 kcal/mol | 52.6 °C
GCGTCTCAACGC ((((....)))) | -20.3 kcal/mol | 56.6 °C
GCGTCTGGAAACGGACGC (((((.(....).))))) | -48.5 kcal/mol | 64.3 °C
GCGTCTTAACGC ((((....)))) | -26.4 kcal/mol | 57.5 °C
GCGTGAATACGC ((((....)))) | -31.3 kcal/mol | 61.2 °C
GCGTGACGACGC ((((....)))) | -27.2 kcal/mol | 56.8 °C
GCGTGATACGC ((((...)))) | -22.2 kcal/mol | 55.4 °C
GCGTGCACACGC ((((....)))) | -25.7 kcal/mol | 68 °C
GCGTGCCTACGC ((((....)))) | -27.6 kcal/mol | 57 °C

Sequence | folding enthalpy [1] | Tm [2]
GCGTGCGAAAGCAACCGC ((((((....)))..))) | -18.6 kcal/mol | 53.7 °C
GCGTGCGAAAGCAATCGC ((((((....)))..))) | -22.6 kcal/mol | 52.7 °C
GCGTGCGAAAGCAGCCGC ((((((....)))..))) | -19 kcal/mol | 55.2 °C
GCGTGCGAAAGCATACGC ((((((....)))..))) | -28.9 kcal/mol | 63.9 °C
GCGTGCGCACGC ((((....)))) | -45.7 kcal/mol | 62.2 °C
GCGTGCGGAAACGCGTGC ((..(((....)))..)) | -27.6 kcal/mol | 53.5 °C
GCGTGCTACGC ((((...)))) | -18.7 kcal/mol | 62 °C
GCGTGCTCACGC ((((....)))) | -25 kcal/mol | 58.6 °C
GCGTGGCACGC ((((...)))) | -31.8 kcal/mol | 56.8 °C
GCGTGGCCGAAAGGCCGC (((..(((....)))))) | -9.18 kcal/mol | 57.2 °C
GCGTGGCGAAAGCATCGC (((..((....))..))) | -31.9 kcal/mol | 62.1 °C
GCGTGGCTACGC ((((....)))) | -23.4 kcal/mol | 58.5 °C
GCGTGGGACGC ((((...)))) | -16.9 kcal/mol | 52.4 °C
GCGTGGGGAAACCCATGC ((.((((....)))).)) | -42.3 kcal/mol | 57.9 °C
GCGTGGGGAAACCCGCGC (((.(((....))).))) | -44.8 kcal/mol | 69 °C
GCGTGGTACGC ((((...)))) | -20.5 kcal/mol | 56.3 °C
GCGTGGTCACGC ((((....)))) | -26.3 kcal/mol | 57.5 °C
GCGTGGTTACGC ((((....)))) | -21.7 kcal/mol | 54.9 °C
GCGTGTCGAAAGACCCGC (((.(((....))).))) | -42 kcal/mol | 58 °C
GCGTGTCGAAAGACTCGC (((.(((....))).))) | -45.2 kcal/mol | 63.9 °C
GCGTGTGGAAACACGTGC ((..(((....)))..)) | -19.1 kcal/mol | 63.1 °C
GCGTGTGGAAACGTACGC ((((..(....)..)))) | -32.9 kcal/mol | 50.1 °C
GCGTGTTTACGC ((((....)))) | -30 kcal/mol | 55 °C
GCGTTAAGACGC ((((....)))) | -22.4 kcal/mol | 54 °C
GCGTTAGGAAACTAGCGC (((.(((....))).))) | -46.9 kcal/mol | 52.4 °C

Sequence | folding enthalpy [1] | Tm [2]
GCGTTATTACGC ((((....)))) | -26 kcal/mol | 53.9 °C
GCGTTCCAACGC ((((....)))) | -27.7 kcal/mol | 55.6 °C
GCGTTCCCACGC ((((....)))) | -23.4 kcal/mol | 51.9 °C
GCGTTCCCGAAAGGGCGC (((..(((....)))))) | -27.2 kcal/mol | 53.9 °C
GCGTTCGAAAGAAAGCGC ((((((....)))..))) | -29.4 kcal/mol | 53.2 °C
GCGTTCGAAAGAACTCGC ((((((....)))..))) | -17 kcal/mol | 44.7 °C
GCGTTCGAAAGAAGGCGC ((((((....)))..))) | -33.6 kcal/mol | 55.6 °C
GCGTTCGACGC ((((...)))) | -23.7 kcal/mol | 53.8 °C
GCGTTCGCACGC ((((....)))) | -18.8 kcal/mol | 56.5 °C
GCGTTCGGAAACAAACGC (((((.(....).))))) | -34.6 kcal/mol | 47.9 °C
GCGTTCGGAAACGGACGC ((((.((....)).)))) | -40.2 kcal/mol | 64 °C
GCGTTCGGAAACGGATGC ((.(.((....)).).)) | -33.1 kcal/mol | 44.7 °C
GCGTTCTCACGC ((((....)))) | -25.9 kcal/mol | 50.6 °C
GCGTTGAAAAACGC (((((....))))) | -30.2 kcal/mol | 61.2 °C
GCGTTGCACGC ((((...)))) | -23 kcal/mol | 59.4 °C
GCGTTGCGAAAGCAAGGC ((.((((....)))).)) | -30.3 kcal/mol | 68.5 °C
GCGTTGCGAAAGCACAGC ((..(((....)))..)) | -20.9 kcal/mol | 51.1 °C
GCGTTGCGAAAGCACCGC (((.(((....))).))) | -47.7 kcal/mol | 59.1 °C
GCGTTGCGAAAGCAGGGC ((..(((....)))..)) | -23.5 kcal/mol | 55.7 °C
GCGTTGCGAAAGCAGTGC ((..(((....)))..)) | -17.8 kcal/mol | 51.6 °C
GCGTTGCGAAAGCATGGC ((..(((....)))..)) | -18.9 kcal/mol | 42.9 °C
GCGTTGCGAAAGCCAAGC ((.(.((....)).).)) | -21.3 kcal/mol | 46.9 °C
